Experiment [1] concerns the target T1, Potassium voltage-gated channel subfamily KQT member 2 (Homo sapiens, UniProt O43526). Nature of the experiment: Potency index, ratio of EC50 for RET to EC50 for test compound for activation of human Kv7.2 expressed in CHO cells. In kind it is cell-based.
In experiment [2] the target is T1, Potassium voltage-gated channel subfamily KQT member 2. Description: Activation of human Kv7.2 expressed in CHO cells assessed as leftward shift in half-activation voltage at 0.03 uM in constant voltage pulse by whole cell patch clamp electrophysiology assay. It is filed as cell-based. Summed up: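 CHO cells transiently expressing human Kv7.2, whole-cell patch clamp at 20–22°C, pH 7.4 bath. Currents activated by constant voltage pulses before and after 0.03 μM drug. Normalized conductance/voltage curves fitted to a double Boltzmann function to obtain half-activation voltage (V1/2).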

The target is the same in experiment [3]. Description: Activation of human Kv7.2 expressed in CHO cells assessed as increase in current amplitude with fast ON kinetics measured at holding potential of -40 mV by whole cell patch clamp electrophysiology assay. In kind it is cell-based. The essentials: (§1)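 Human Kv7.2 transiently expressed in CHO cells, whole-cell patch clamp at 20–22°C, pH 7.4 HEPES-buffered extracellular solution under constant perfusion. Cells held at -80 mV; 3-s ramps -80 to +20 mV with and without compound; current at -40 mV taken as drug/control amplitude ratio, followed over time during application and wash-out; mean ± SEM of ≥3 cells from ≥2 transfections.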

A short description of experiment [4]: Photostability of compound in pH 7.4 buffer assessed as compound degradation at 100 ug/ml incubated for 6 hrs under UV-irradiation at wavelength of 365 and 264 nm by HPLC analysis. Summed up: (§2)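 Compound from DMSO stock diluted in pH 7.4 buffer to final 1 mM, 10 μM or 1 μM in 1 cm quartz cells, held at 37°C under UV lamp (365 and 264 nm) or artificial daylight D65 lamp; dark controls in foil at 37°C. Aliquots taken at set intervals; loss of parent by HPLC (C18, TFA water/acetonitrile gradient, 254 nm).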

Experiment [5] in a line: Photostability of compound in pH 7.4 buffer assessed as compound degradation at 100 ug/ml incubated for 6 hrs under artificial daylight D65 lamp-irradiation by HPLC analysis relative to control. The essentials:
as §2

Experiment [6] in a line: Photostability of compound in pH 7.4 buffer assessed as formation of ethyl (2,4-bis((4-fluorobenzyl)amino)phenyl)carbamate by measuring retention time of metabolite incubated for 6 hrs under visible light irradiation by HPLC/MS analysis.
The target of experiment [7] is T1, Potassium voltage-gated channel subfamily KQT member 2. Nature of the experiment: Activation of human Kv7.2 expressed in CHO cells assessed as current amplitude at 10 uM measured after 10 secs upon drug wash-out at holding potential of -40 mV by whole cell patch clamp electrophysiology assay. It is filed as cell-based. Summed up:
as §1

Experiment [8] is described as follows: Photostability of compound in pH 7.4 buffer assessed as retention time of metabolite incubated for 6 hrs under visible light irradiation by HPLC/MS analysis.
Experiment [9] in a line: Photostability of compound in pH 7.4 buffer assessed as formation of 4-fluorobenzaldehyde incubated for 6 hrs under visible light irradiation by GCMS analysis.
The target in experiment [10] is Voltage-gated potassium channel, KQT; KCNQ2(Kv7.2)/KCNQ3(Kv7.3) (Homo sapiens, UniProt O43525+O43526). Description: Activation of human Kv7.2/Kv7.3 expressed in CHO cells assessed as increase in channel current amplitude by whole cell patch clamp electrophysiology assay. In kind it is cell-based. The essentials: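 Human Kv7.2 plus Kv7.3 cDNAs co-transfected into CHO cells; whole-cell patch clamp at 20–22°C, extracellular solution pH 7.4. Drug applied at 0.01–10 μM to test concentration-dependent current increase.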
(In general: Patch clamp records ionic current or voltage across a cell membrane.)

Experiment [11] concerns the target T1, Potassium voltage-gated channel subfamily KQT member 2. Description: Activation of human Kv7.2 expressed in CHO cells assessed as increase in channel current amplitude by whole cell patch clamp electrophysiology assay. In kind it is cell-based.
Experiment [12] has as its target T2, Potassium voltage-gated channel subfamily KQT member 4 (Homo sapiens, UniProt P56696).
T2 sequence (P56696 whole entry): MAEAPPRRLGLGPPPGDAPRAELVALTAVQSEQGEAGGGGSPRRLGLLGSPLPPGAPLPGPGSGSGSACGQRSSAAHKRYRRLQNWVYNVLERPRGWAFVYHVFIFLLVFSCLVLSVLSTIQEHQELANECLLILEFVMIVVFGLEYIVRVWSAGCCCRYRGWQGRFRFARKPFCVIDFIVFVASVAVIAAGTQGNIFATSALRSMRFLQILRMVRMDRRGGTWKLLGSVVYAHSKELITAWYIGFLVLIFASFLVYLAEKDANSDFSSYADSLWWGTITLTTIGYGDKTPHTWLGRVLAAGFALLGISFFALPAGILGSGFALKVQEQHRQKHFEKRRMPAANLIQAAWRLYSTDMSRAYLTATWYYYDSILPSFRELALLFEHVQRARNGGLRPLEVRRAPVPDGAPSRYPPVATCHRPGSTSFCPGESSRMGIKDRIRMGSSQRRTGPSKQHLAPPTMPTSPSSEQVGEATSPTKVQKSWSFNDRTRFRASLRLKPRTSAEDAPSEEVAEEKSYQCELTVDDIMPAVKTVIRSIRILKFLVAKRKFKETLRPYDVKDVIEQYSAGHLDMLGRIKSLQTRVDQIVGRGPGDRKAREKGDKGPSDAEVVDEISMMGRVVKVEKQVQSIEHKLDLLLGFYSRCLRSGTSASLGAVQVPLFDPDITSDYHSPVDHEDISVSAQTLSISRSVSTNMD
Description: Activation of human Kv7.4 expressed in CHO cells assessed as increase in channel current amplitude by whole cell patch clamp electrophysiology assay. It is filed as cell-based.

The source made the active and inactive calls. The calls are words filed in the database; no cut-off is given here.

T1 sequence (O43526 whole entry): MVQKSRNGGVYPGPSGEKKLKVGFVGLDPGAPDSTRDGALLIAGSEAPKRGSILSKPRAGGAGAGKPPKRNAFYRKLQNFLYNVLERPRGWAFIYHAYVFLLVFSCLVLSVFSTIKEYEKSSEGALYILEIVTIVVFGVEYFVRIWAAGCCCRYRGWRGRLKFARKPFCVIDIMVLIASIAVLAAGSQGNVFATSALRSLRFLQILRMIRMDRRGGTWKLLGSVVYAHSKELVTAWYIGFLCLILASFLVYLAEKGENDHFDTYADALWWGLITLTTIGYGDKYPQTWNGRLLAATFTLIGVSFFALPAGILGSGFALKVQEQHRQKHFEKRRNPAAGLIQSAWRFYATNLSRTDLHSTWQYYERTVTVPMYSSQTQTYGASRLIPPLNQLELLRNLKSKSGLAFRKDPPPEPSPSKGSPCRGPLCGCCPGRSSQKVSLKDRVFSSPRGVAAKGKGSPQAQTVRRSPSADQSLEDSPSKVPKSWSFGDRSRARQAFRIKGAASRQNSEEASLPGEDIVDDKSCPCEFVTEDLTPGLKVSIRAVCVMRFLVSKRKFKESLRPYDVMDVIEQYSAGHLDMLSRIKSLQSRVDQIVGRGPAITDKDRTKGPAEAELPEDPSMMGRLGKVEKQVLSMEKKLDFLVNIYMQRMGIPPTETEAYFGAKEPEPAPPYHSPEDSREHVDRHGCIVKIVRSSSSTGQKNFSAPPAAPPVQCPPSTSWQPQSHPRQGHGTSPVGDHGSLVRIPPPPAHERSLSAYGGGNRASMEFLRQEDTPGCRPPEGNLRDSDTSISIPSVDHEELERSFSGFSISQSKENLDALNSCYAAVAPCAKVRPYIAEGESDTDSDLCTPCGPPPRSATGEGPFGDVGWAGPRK
Sequence of Voltage-gated potassium channel, KQT; KCNQ2(Kv7.2)/KCNQ3(Kv7.3) (O43526 whole entry): as above
Sequence of Voltage-gated potassium channel, KQT; KCNQ2(Kv7.2)/KCNQ3(Kv7.3) (O43525 whole entry): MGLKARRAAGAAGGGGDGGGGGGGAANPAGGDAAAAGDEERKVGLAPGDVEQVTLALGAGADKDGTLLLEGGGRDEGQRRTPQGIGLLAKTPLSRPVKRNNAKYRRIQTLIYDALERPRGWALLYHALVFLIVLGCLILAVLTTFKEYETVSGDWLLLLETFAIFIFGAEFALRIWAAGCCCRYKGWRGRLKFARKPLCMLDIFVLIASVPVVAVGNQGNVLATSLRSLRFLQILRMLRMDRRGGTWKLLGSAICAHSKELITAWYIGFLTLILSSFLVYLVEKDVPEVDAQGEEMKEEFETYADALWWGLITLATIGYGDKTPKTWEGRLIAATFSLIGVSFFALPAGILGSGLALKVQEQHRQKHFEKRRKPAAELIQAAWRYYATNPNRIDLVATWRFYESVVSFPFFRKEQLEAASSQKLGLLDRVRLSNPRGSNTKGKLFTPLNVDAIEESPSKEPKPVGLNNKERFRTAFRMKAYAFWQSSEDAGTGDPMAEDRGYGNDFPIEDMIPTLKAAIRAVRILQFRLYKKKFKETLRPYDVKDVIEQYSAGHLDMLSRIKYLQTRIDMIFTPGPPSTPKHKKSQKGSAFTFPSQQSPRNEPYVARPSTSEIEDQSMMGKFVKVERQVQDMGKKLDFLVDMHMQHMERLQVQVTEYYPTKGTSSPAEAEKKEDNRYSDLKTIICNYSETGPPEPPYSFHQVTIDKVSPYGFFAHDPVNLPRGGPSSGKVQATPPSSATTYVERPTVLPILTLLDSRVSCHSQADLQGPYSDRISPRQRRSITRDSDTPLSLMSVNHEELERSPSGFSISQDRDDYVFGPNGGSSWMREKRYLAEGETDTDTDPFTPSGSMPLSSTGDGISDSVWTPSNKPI

As for `CCCCCCC(=O)Nc1ccc2c(ccn2Cc2ccc(C(F)(F)F)cc2)c1`, the Ratio EC50 in experiment [1] was 12. Besides, the V1/2 in [2] turned out to be 18 mV.

Turning to `CCOC(=O)Nc1ccc(NCc2ccc(F)cc2)cc1N` [EZOGABINE], the Activity entry in [3] was “Dose-dependent effect”. Further, the Drug degradation in experiment [4] amounted to 5%; in experiment [5], 47.3%. Besides, the Retention time in experiment [6] was found to be 14.4 min; in experiment [8] it was 5.98 min. Also, the outcome in experiment [7] was inactive. For the same compound, in experiment [9], the Drug metabolism result was “Metabolite detected”.

In the case of `CC(C)(C)CC(=O)Nc1ccc2c(ccn2Cc2ccc(C(F)(F)F)cc2)c1`, the EC50 in experiment [10] was found to be 340 nM; in experiment [11], 630 nM; in experiment [12], 80 nM.

One may read the EC50 as the concentration giving half of the maximal effect.

(Values after ChEMBL document CHEMBL4402547, “Synthesis and Pharmacological Characterization of Conformationally Restricted Retigabine Analogues as Novel Neuronal Kv7 Channel Activators” (J Med Chem, 2020).)
